# Test results taken from ChEMBL document CHEMBL1275434, “In vitro evaluation of CBR-2092, a novel rifamycin-quinolone hybrid antibiotic: studies of the mode of action in Staphylococcus aureus” (Antimicrob Agents Chemother, 2008).
# Calls of active or inactive are those of the source. No cut-off for these calls is given here.
# How the values were obtained:
# Staphylococcus aureus [1] = assay: Antimicrobial activity against Staphylococcus aureus CB1335 harboring rpoB H481Y, parC S80F, parE E474Q and gyrA S84L mutant genes selected after 0.8 ug/ml drug exposure by broth microdilution method; type: functional
# Staphylococcus aureus [2] = assay: Inhibition of DNA synthesis in rifamycin-resistant Staphylococcus aureus CB370 harboring rpoB H481Y mutant gene assessed as decrease in [methyl-3H]thymidine incorporation at 0.5 ug/ml; type: functional, organism-based
# In short: (§1)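 Macromolecular synthesis time course in S. aureus, measuring incorporation of [methyl-3H]thymidine (DNA), [5,6-3H]uridine (RNA) or [2,3-3H]D-alanine (cell wall). At each time point, incorporation is expressed as percent of the DMSO-treated control culture. Incorporation at time zero is set to 100%.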
# Staphylococcus aureus [3] = assay: Activity at Staphylococcus aureus wild-type DNA topoisomerase 4 subunit ParC
# In short: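 Recombinant S. aureus topoisomerase IV (wild-type ParC with ParE; specific activity 25 to 30 U per μg). Stopped with SDS/proteinase K. Linear DNA quantified on gel; CC50 is the mean of two or more assays.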
# Staphylococcus aureus [4] = assay: Inhibition of RNA synthesis in quinolone-resistant Staphylococcus aureus CB814 harboring gyrA S84L and parC S80F mutant genes assessed as decrease in [5,6-3H]uridine incorporation at 0.5 ug/ml; type: functional, organism-based; in short: as §1
# Staphylococcus aureus [5] = assay: Antimicrobial activity against Staphylococcus aureus CB1954 harboring rpoB H481Y, gyrA S84L, K809 deficient gyrA, parC S80F, parC A523D mutant genes selected after CBR-2092 exposure for 7 days by agar dilution method; type: functional; conditions: CB1954, 168 h
# In short: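 CLSI agar dilution MIC with cation-adjusted Mueller-Hinton (MHII) agar as the base medium.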
# Staphylococcus aureus [6] = assay: Antimicrobial activity against rifampin-sensitive Staphylococcus aureus CB190 harboring rpoB H481N mutant gene by broth microdilution method; type: functional
# In short: (§2)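 CLSI broth microdilution MIC in cation-adjusted Mueller-Hinton (MHII) broth supplemented with 0.002% (vol/vol) polysorbate 80, included to limit compound loss to plastic surfaces.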
# Staphylococcus aureus [7] = assay: Inhibition of DNA synthesis in Staphylococcus aureus CB190 assessed as decrease in [methyl-3H]thymidine incorporation at 0.5 ug/ml; type: functional, organism-based
# Staphylococcus aureus [8] = assay: Inhibition of protein synthesis in quinolone-resistant Staphylococcus aureus CB814 harboring gyrA S84L and parC S80F mutant genes assessed as decrease in L-[3,4,5-3H]leucine incorporation at 0.5 ug/ml; type: functional, organism-based
# In short: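 Time-course radiolabel incorporation in S. aureus cultures with test agent. Precursors: [methyl-3H]thymidine (DNA), [5,6-3H]uridine (RNA), L-[3,4,5-3H]leucine (protein), [2,3-3H]D-alanine (cell wall). At each time point, incorporation with agent is expressed relative to the DMSO-treated control culture as percent incorporation. Time-zero incorporation is set to 100%.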
# Staphylococcus aureus [9] = assay: Antimicrobial activity against rifampin-sensitive Staphylococcus aureus CB190 harboring rpo BH481D mutant gene by broth microdilution method; type: functional; in short: as §2
# Staphylococcus aureus [10] = assay: Antimicrobial activity against Staphylococcus aureus CB1947 harboring rpoB H481Y, gyrA S84L, E697 deficient gyrA, parC G167V mutant genes selected after CBR-2092 exposure for 20 days by agar dilution method; conditions: CB1947, 480 h
# Staphylococcus aureus [11] = assay: Antimicrobial activity against Staphylococcus aureus CB1881 harboring rpoB R484H mutant gene and L520 deficient gyrA gene by agar dilution method; type: functional
# In short: (§3)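 CLSI agar dilution MIC on MHII base medium against stepwise-passage isolates; passage was in MHII broth without polysorbate 80, daily at 37°C.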
# Staphylococcus aureus [12] = assay: Antimicrobial activity against Staphylococcus aureus CB1421 harboring rpoB H481Y, parC S80F and gyrA S84L mutant genes selected after 0.18 ug/ml drug exposure by broth microdilution method; type: functional
# In short: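 CLSI broth microdilution MIC in cation-adjusted Mueller-Hinton (MHII) broth with 0.002% (vol/vol) polysorbate 80. Single-step mutants were selected on agar […], purified by drug-free passage, their phenotype re-verified, and resistance loci sequenced.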
# Staphylococcus aureus [13] = assay: Antimicrobial activity against wild-type Staphylococcus aureus CB190; type: functional
# Staphylococcus aureus [14] = assay: Antimicrobial activity against Staphylococcus aureus CB1884 harboring rpoB R484H mutant gene, L520 deficient gyrA gene, gyrA S84L mutant gene, R236 duplicated par C gene and parCH103Y mutant gene by broth microdilution; type: functional
# In short: (§4)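 CLSI broth microdilution MIC in MHII broth with 0.002% (vol/vol) polysorbate 80. Isolates came from daily stepwise broth passage at sub-MIC drug (MHII without polysorbate 80, 10^6 CFU/ml inoculum, 20–24 h shaking at 37°C), were purified drug-free, and were sequenced at target loci.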
# Staphylococcus aureus [15] = assay: Antimicrobial activity against Staphylococcus aureus CB812 harboring rpo B H481Y and gyrA S84L mutant genes by broth microdilution method; type: functional; in short: as §2
# Staphylococcus aureus [16] = assay: Antimicrobial activity against Staphylococcus aureus CB1883 harboring rpoB R484H mutant gene, L520 deficient gyrA gene, gyrA S84L mutant gene and R236 duplicated par C gene by agar dilution method; type: functional; in short: as §3
# Staphylococcus aureus [17] = assay: Antimicrobial activity against Staphylococcus aureus CB1954 harboring rpoB H481Y, gyrA S84L, K809 deficient gyrA, parC S80F, parC A523D mutant genes selected after CBR-2092 exposure for 7 days by broth microdilution method; type: functional; conditions: CB1954, 168 h; in short: as §2
# Staphylococcus aureus [18] = assay: Antimicrobial activity against Staphylococcus aureus CB1882 harboring rpoB R484H mutant gene, L520 deficient gyrA gene and R236 duplicated parC gene by broth microdilution method; type: functional; in short: as §4
# Staphylococcus aureus [19] = assay: Antimicrobial activity against rifampin-sensitive Staphylococcus aureus CB190 harboring rpoB H481Y mutant gene by broth microdilution method; type: functional; in short: as §2
# Staphylococcus aureus [20] = assay: Antimicrobial activity against Staphylococcus aureus CB1417 harboring rpoB H481Y and gyrA G532V mutant genes selected after 0.1 ug/ml drug exposure by broth microdilution method
# Staphylococcus aureus [21] = assay: Antimicrobial activity against Staphylococcus aureus CB1883 harboring rpoB R484H mutant gene, L520 deficient gyrA gene, gyrA S84L mutant gene and R236 duplicated par C gene by broth microdilution method; type: functional; in short: as §4
# Staphylococcus aureus [22] = assay: Antimicrobial activity against Staphylococcus aureus CB1334 harboring rpoB H481Y, parC S80F,Q27H and gyrA S84L mutant genes selected after 0.8 ug/ml drug exposure by broth microdilution method; type: functional
# Staphylococcus aureus [23] = assay: Antimicrobial activity against Staphylococcus aureus CB814 harboring fluoroquinolone-resistant gyrA S84L and parC S80F mutant genes by broth microdilution method; type: functional; in short: as §2
# Staphylococcus aureus [24] = assay: Activity at Staphylococcus aureus wild-type GyrA
# In short: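 Recombinant S. aureus gyrase (wild-type GyrA with His-tagged GyrB; 250 U per μg). SDS/proteinase K stop. Gel quantitation of linear cleavage product gave CC50, the mean of two or more assays.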
# Staphylococcus aureus [25] = assay: Antimicrobial activity against Staphylococcus aureus CB1952 harboring rpoB S486L, gyrA […], gyrA E88Q, gyrA G532S, parC S80F, parC E84L mutant genes selected after CBR-2092 exposure for 21 days by broth microdilution method; type: functional; conditions: CB1952, 504 h
# In short: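 CLSI broth microdilution MIC in MHII with 0.002% polysorbate 80 against strains from 20–21 days of stepwise passage of rifamycin- and/or quinolone-resistant parents; CBR-2092 passages used MHII with 0.002% polysorbate 80.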
smiles,measurement,setting,value
CO[C@H]1/C=C/O[C@@]2(C)Oc3c(C)c(O)c4c(O)c(c(/C=N/N5CCC(N(C)C6([C@@H]7CCN(c8c(F)cn9c(=O)c(C(=O)O)cc(C%10CC%10)c9c8C)C7)CC6)CC5)c(O)c4c3C2=O)NC(=O)/C(C)=C\C=C\[C@H](C)[C@H](O)[C@@H](C)[C@@H](O)[C@@H](C)[C@H](OC(C)=O)[C@@H]1C,MIC,Staphylococcus aureus [1],> 16 µg/mL
same,Activity,Staphylococcus aureus [2],Active
same,CC50,Staphylococcus aureus [3],1.7 µM
same,Activity,Staphylococcus aureus [4],Active
same,MIC,Staphylococcus aureus [5],2 µg/mL
same,MIC,Staphylococcus aureus [6],0.25 µg/mL
same,Activity,Staphylococcus aureus [7],Active
same,Activity,Staphylococcus aureus [8],Active
same,MIC,Staphylococcus aureus [9],0.25 µg/mL
same,MIC,Staphylococcus aureus [10],1 µg/mL
same,MIC,Staphylococcus aureus [11],0.25 µg/mL
same,MIC,Staphylococcus aureus [12],1 µg/mL
same,Time,Staphylococcus aureus [13],38 min
same,MIC,Staphylococcus aureus [14],64 µg/mL
same,MIC,Staphylococcus aureus [15],0.5 µg/mL
same,MIC,Staphylococcus aureus [16],1 µg/mL
same,MIC,Staphylococcus aureus [17],16 µg/mL
same,MIC,Staphylococcus aureus [18],1 µg/mL
same,MIC,Staphylococcus aureus [19],0.12 µg/mL
same,MIC,Staphylococcus aureus [20],0.5 µg/mL
same,MIC,Staphylococcus aureus [21],8 µg/mL
same,MIC,Staphylococcus aureus [22],8 µg/mL
same,MIC,Staphylococcus aureus [23],0.015 µg/mL
same,CC50,Staphylococcus aureus [24],1.5 µM
same,MIC,Staphylococcus aureus [25],31 µg/mL
